Source: ChEMBL document CHEMBL5344479, “N-Arylsulfonamide-based adenosine analogues to target RNA cap N7-methyltransferase nsp14 of SARS-CoV-2” (RSC Med Chem, 2024)

Columns and labels:
[1] = molecular target: Replicase polyprotein 1ab (Severe acute respiratory syndrome coronavirus 2) (UniProt P0DTD1); experiment: Inhibition of N-terminal hexa-histidine tagged recombinant SARS-CoV-2 nsp14 RNA cap N7-methyltransferase activity expressed in Escherichia coli C2566 assessed as residual enzyme activity using GpppAC4 synthetic RNA and [3H]-SAM as substrate at 50 uM incubated for 30 mins by filter binding assay based liquid scintillation counter analysis relative to control
Outline: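 Recombinant nsp14 (10 nM), purified by cobalt IMAC and size exclusion, was premixed with compound at 50 µM (2.5% final DMSO). Then 0.7 µM GpppAC4 RNA, 1.9 µM SAM and 0.1 µM 3H-SAM were added in 40 mM Tris-HCl pH 8.0, 1 mM DTT, 1 mM MgCl2. After 30 min at 30 °C, reactions were stopped by 10-fold ice-cold water dilution, DEAE-filtered, washed and scintillation-counted.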

[2] = molecular target: Replicase polyprotein 1ab (Severe acute respiratory syndrome coronavirus 2, UniProt P0DTD1); experiment: Inhibition of N-terminal hexa-histidine tagged recombinant SARS-CoV-2 nsp14 RNA cap N7-methyltransferase activity expressed in Escherichia coli C2566 using GpppAC4 synthetic RNA and [3H]-SAM as substrate incubated for 30 mins by filter binding assay based liquid scintillation counter analysis

| SMILES | Activity [1] [%] | IC50 [2] [µM] |
| --- | --- | --- |
| Cc1cccc(S(=O)(=O)NCc2cn(C[C@H]3O[C@@H](n4cnc5c(N)ncnc54)[C@H](O)[C@@H]3O)nn2)c1 | 82 | – |
| Nc1ncnc2c1ncn2[C@@H]1O[C@H](CSCCNS(=O)(=O)c2ccc(Cl)cc2[N+](=O)[O-])[C@@H](O)[C@H]1O | 2 | 0.9 |
| Nc1ncnc2c1ncn2[C@@H]1O[C@H](CSCCNS(=O)(=O)c2ccc([N+](=O)[O-])cc2)[C@@H](O)[C@H]1O | 9 | 4.7 |
| CCN(CCNS(=O)(=O)c1ccccc1)C[C@H]1O[C@@H](n2cnc3c(N)ncnc32)[C@H](O)[C@@H]1O | 87 | – |
| CCN(Cc1cn(C[C@H]2O[C@@H](n3cnc4c(N)ncnc43)[C@H](O)[C@@H]2O)nn1)S(=O)(=O)c1ccc(Cl)cc1 | 69 | – |
| CCN(CCNS(=O)(=O)c1ccc(C#N)cc1)C[C@H]1O[C@@H](n2cnc3c(N)ncnc32)[C@H](O)[C@@H]1O | 67 | – |
| Nc1ncnc2c1ncn2[C@@H]1O[C@H](CS(=O)(=O)CCNS(=O)(=O)c2ccc([N+](=O)[O-])cc2)[C@@H](O)[C@H]1O | 27 | 27.4 |
| CCN(Cc1cn(C[C@H]2O[C@@H](n3cnc4c(N)ncnc43)[C@H](O)[C@@H]2O)nn1)S(=O)(=O)c1ccc(F)cc1 | 93 | – |
| Cc1ccc(S(=O)(=O)NCCS(=O)(=O)C[C@H]2O[C@@H](n3cnc4c(N)ncnc43)[C@H](O)[C@@H]2O)cc1 | 38 | 49 |
| CCN(CCNS(=O)(=O)c1ccc(C(F)(F)F)cc1)C[C@H]1O[C@@H](n2cnc3c(N)ncnc32)[C@H](O)[C@@H]1O | 83 | – |
| CCN(Cc1cn(C[C@H]2O[C@@H](n3cnc4c(N)ncnc43)[C@H](O)[C@@H]2O)nn1)S(=O)(=O)c1ccc(OC)cc1 | 60 | – |
| Nc1ncnc2c1ncn2[C@@H]1O[C@H](CS(=O)(=O)CCNS(=O)(=O)c2ccccc2)[C@@H](O)[C@H]1O | 48 | 23.3 |
| Cc1ccc(S(=O)(=O)NCCSC[C@H]2O[C@@H](n3cnc4c(N)ncnc43)[C@H](O)[C@@H]2O)cc1 | 10 | 2.2 |
| Nc1ncnc2c1ncn2[C@@H]1O[C@H](Cn2cc(CNS(=O)(=O)c3ccc(C(F)(F)F)cc3)nn2)[C@@H](O)[C@H]1O | 81 | – |
| CCN(CCNS(=O)(=O)c1ccc(C)cc1)C[C@H]1O[C@@H](n2cnc3c(N)ncnc32)[C@H](O)[C@@H]1O | 66 | – |
| CCN(Cc1cn(C[C@H]2O[C@@H](n3cnc4c(N)ncnc43)[C@H](O)[C@@H]2O)nn1)S(=O)(=O)c1ccccc1 | 84 | – |

| SMILES | Activity [1] [%] | IC50 [2] [µM] |
| --- | --- | --- |
| COc1ccc(S(=O)(=O)NCCSC[C@H]2O[C@@H](n3cnc4c(N)ncnc43)[C@H](O)[C@@H]2O)c([N+](=O)[O-])c1 | 0 | 0.9 |
| Nc1ncnc2c1ncn2[C@@H]1O[C@H](CSCCNS(=O)(=O)c2ccccc2[N+](=O)[O-])[C@@H](O)[C@H]1O | 0 | 2.04 |
| COc1ccc(S(=O)(=O)NCc2cn(C[C@H]3O[C@@H](n4cnc5c(N)ncnc54)[C@H](O)[C@@H]3O)nn2)cc1 | 63 | – |
| CCN(Cc1cn(C[C@H]2O[C@@H](n3cnc4c(N)ncnc43)[C@H](O)[C@@H]2O)nn1)S(=O)(=O)c1ccc(C)cc1 | 59 | – |
| Nc1ncnc2c1ncn2[C@@H]1O[C@H](Cn2cc(CNS(=O)(=O)c3ccc(F)cc3)nn2)[C@@H](O)[C@H]1O | 91 | – |
| Nc1ncnc2c1ncn2[C@@H]1O[C@H](Cn2cc(CNS(=O)(=O)c3ccccc3)nn2)[C@@H](O)[C@H]1O | 59 | – |
| CCN(CCNS(=O)(=O)c1ccc([N+](=O)[O-])cc1)C[C@H]1O[C@@H](n2cnc3c(N)ncnc32)[C@H](O)[C@@H]1O | 57 | – |
| Nc1ncnc2c1ncn2[C@@H]1O[C@H](CSCCNS(=O)(=O)c2ccc(C(F)(F)F)cc2)[C@@H](O)[C@H]1O | 7 | 7.3 |
| Cc1ccc(S(=O)(=O)NCc2cn(C[C@H]3O[C@@H](n4cnc5c(N)ncnc54)[C@H](O)[C@@H]3O)nn2)cc1 | 50 | – |
| Nc1ncnc2c1ncn2[C@@H]1O[C@H](Cn2cc(CNS(=O)(=O)c3ccc(Cl)cc3)nn2)[C@@H](O)[C@H]1O | 72 | – |
| Nc1ncnc2c1ncn2[C@@H]1O[C@H](CSCCNS(=O)(=O)c2ccccc2)[C@@H](O)[C@H]1O | 13 | 4.6 |
| N#Cc1ccc(S(=O)(=O)NCCS(=O)(=O)C[C@H]2O[C@@H](n3cnc4c(N)ncnc43)[C@H](O)[C@@H]2O)cc1 | 42 | 52.4 |
| N#Cc1ccc(S(=O)(=O)NCCSC[C@H]2O[C@@H](n3cnc4c(N)ncnc43)[C@H](O)[C@@H]2O)cc1 | 21 | 15.6 |
| Nc1ncnc2c1ncn2[C@@H]1O[C@H](CS(=O)(=O)CCNS(=O)(=O)c2ccc(C(F)(F)F)cc2)[C@@H](O)[C@H]1O | 37 | 38.4 |
| CCN(Cc1cn(C[C@H]2O[C@@H](n3cnc4c(N)ncnc43)[C@H](O)[C@@H]2O)nn1)S(=O)(=O)c1ccc(C(F)(F)F)cc1 | 47 | – |
